In ChEMBL document CHEMBL3271957 (J Med Chem, 1977):
In brackets after ≈: the same amount, converted by molar mass.

Columns and labels:
[1] = tested on: Lacticaseibacillus rhamnosus; experiment: Antimicrobial activity against Lactobacillus casei ATCC 7469 assessed as growth inhibition; assay type: functional
[2] = tested on: L1210; experiment: Antitumor activity against mouse L1210 cells allografted in BDF/1 hybrid mouse assessed as increase in life span relative to control; assay type: functional
In short: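 Male BDF/1 hybrid mice inoculated ip with 10^5 L-1210 leukemia cells; test agents dissolved in 0.1 M phosphate buffer (pH 8), given ip 24 h after implantation (day 1) and on days 4 and 7. Median survival times of treated (T) and control (C) groups compared; % ILS = 100 × (T/C − 1).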

[3] = tested on: CCRF-CEM; experiment: Cytotoxicity against human CCRF-CEM cells; assay type: functional; conditions: read-out: ID50 (the source's name)
[4] = tested on: Mus musculus; experiment: Toxicity in BDF/1 hybrid mouse xenografted with mouse L1210 cells assessed as optimal nontoxic dose administered q3d on day 1, 4 and 7; assay type: organism-based; conditions: in vivo
In short: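 Male BDF/1 hybrid mice received 10^5 L-1210 leukemia cells ip. Test agents in 0.1 M phosphate buffer (pH 8) were given ip 24 h after implantation (day 1) and again on days 4 and 7. The optimal nontoxic dose is expressed as mg/kg × 3; where marked, it is the highest nontoxic dose tested.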

[5] = molecular target: Dihydrofolate reductase (Lactobacillus casei, UniProt P00381); experiment: Inhibition of MTX-resistant Lactobacillus casei dihydrofolate reductase; set-up: species or system Lacticaseibacillus casei
[6] = molecular target: T1, Thymidylate synthase (Lactobacillus casei, UniProt P00469); experiment: Inhibition of MTX-resistant Lactobacillus casei thymidylate synthetase; set-up: species or system Lacticaseibacillus casei
T1 sequence (P00469 whole entry): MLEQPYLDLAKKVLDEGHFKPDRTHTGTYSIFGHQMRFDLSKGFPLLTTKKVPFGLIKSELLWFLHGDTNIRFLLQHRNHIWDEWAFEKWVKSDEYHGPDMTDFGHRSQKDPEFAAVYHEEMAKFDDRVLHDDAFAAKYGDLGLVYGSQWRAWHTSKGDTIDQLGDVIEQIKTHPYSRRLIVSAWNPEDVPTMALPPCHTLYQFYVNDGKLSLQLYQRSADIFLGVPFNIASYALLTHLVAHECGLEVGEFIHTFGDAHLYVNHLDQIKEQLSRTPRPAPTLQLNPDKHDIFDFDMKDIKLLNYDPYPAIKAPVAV

[7] = Toxicity in BDF/1 hybrid mouse xenografted with mouse L1210 cells administered q3d on day 1, 4 and 7; assay type: organism-based; conditions: in vivo
In short: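 Male BDF/1 hybrid mice carrying ip-inoculated L-1210 cells (10^5) dosed ip on days 1, 4 and 7 (first dose 24 h post-implant) with compound in 0.1 M phosphate buffer, pH 8. Value expressed as optimal nontoxic dose in mg/kg ×3; where the top level tested was nontoxic, the highest nontoxic dose tested is given.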

Dihydrofolate reductase, sequence (P00381 whole entry): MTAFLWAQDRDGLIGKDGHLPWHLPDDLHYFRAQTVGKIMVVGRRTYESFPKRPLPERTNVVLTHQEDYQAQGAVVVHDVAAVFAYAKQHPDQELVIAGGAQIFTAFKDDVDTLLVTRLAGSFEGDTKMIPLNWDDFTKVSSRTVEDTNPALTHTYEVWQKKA

Question: For `CN(Cc1cnc2nc(N)nc(N)c2n1)c1ccc(C(=O)N[C@@H](CCC(=O)O)C(=O)O)cc1` [METHOTREXATE], which GI50 [1] is on record?
Answer: The GI50 was 0.04 nM.

Question: And the ILS [2]?
Answer: Its ILS is 70%.

Question: What about the IC50 [3] of the same compound?
Answer: The IC50 was 0.018 µg/mL (≈ 0.0396 µM).

Question: What about the Activity [4] of the same compound?
Answer: The Activity was 15 mg/kg.

Question: Which results are given for `CN(CC1CNc2nc(N)nc(N)c2N1)c1ccc(C(=O)N[C@@H](CCC(=O)O)C(=O)O)cc1` (some centres not stated)?
Answer: GI50 [1]: 0.14 nM; IC50 [5]: 200 nM; IC50 [6]: 5000 nM

Question: With `CN(CC1=Nc2c(N)nc(N)nc2NC1)c1ccc(C(=O)N[C@@H](CCC(=O)O)C(=O)O)cc1` as the compound, how does the GI50 [1] read?
Answer: Its GI50 is 0.02 nM.

Question: And the IC50 [5]?
Answer: Its IC50 is 20 nM.

Question: What about the ILS [2] of the same compound?
Answer: The ILS was 9%.

Question: And the IC50 [6]?
Answer: The IC50 was 1000 nM.

Question: And the IC50 [3]?
Answer: Its IC50 is 0.021 µg/mL (≈ 0.046 µM).

Question: What about the Activity [4] of the same compound?
Answer: Its Activity is 30 mg/kg.

Question: With `CN(CC1=Nc2c(N)nc(N)nc2N(C)C1)c1ccc(C(=O)N[C@@H](CCC(=O)O)C(=O)O)cc1` as the compound, how does the GI50 [1] read?
Answer: Its GI50 is 0.1 nM.

Question: What about the IC50 [5] of the same compound?
Answer: Its IC50 is 140 nM.

Question: And the ILS [2]?
Answer: Its ILS is 27%.

Question: What about the IC50 [6] of the same compound?
Answer: Its IC50 is 4000 nM.

Question: And the IC50 [3]?
Answer: Its IC50 is 0.23 µg/mL (≈ 0.489 µM).

Question: And the Activity [4]?
Answer: Its Activity is 300 mg/kg.

Question: For `CCN1CC(CN(C)c2ccc(C(=O)N[C@@H](CCC(=O)O)C(=O)O)cc2)=Nc2c(N)nc(N)nc21`, which MTD [7] is on record?
Answer: Its MTD is 400 mg/kg.

Question: And the GI50 [1]?
Answer: Its GI50 is 0.35 nM.

Question: And the IC50 [5]?
Answer: Its IC50 is 900 nM.

Question: And the ILS [2]?
Answer: The ILS was 18%.

Question: And the IC50 [6]?
Answer: The IC50 was 20000 nM.

Question: What about the IC50 [3] of the same compound?
Answer: Its IC50 is 0.27 µg/mL (≈ 0.557 µM).

Question: Which GI50 [1] does the source give for `CN(CC1=Nc2c(N)nc(N)nc2N(CC2CCCCC2)C1)c1ccc(C(=O)N[C@@H](CCC(=O)O)C(=O)O)cc1` here?
Answer: Its GI50 is 3.5 nM.

Question: And the IC50 [5]?
Answer: Its IC50 is 870 nM.

Question: What about the ILS [2] of the same compound?
Answer: Its ILS is 27%.

Question: And the IC50 [6]?
Answer: Its IC50 is 17000 nM.

Question: What about the IC50 [3] of the same compound?
Answer: The IC50 was 0.14 µg/mL (≈ 0.253 µM).

Question: And the Activity [4]?
Answer: The Activity was 300 mg/kg.

Question: Which results are given for `CCCCN1CC(CN(C)c2ccc(C(=O)N[C@@H](CCC(=O)O)C(=O)O)cc2)=Nc2c(N)nc(N)nc21`?
Answer: GI50 [1]: 1.2 nM; IC50 [5]: 380 nM; ILS [2]: 25%; IC50 [6]: 19000 nM; IC50 [3]: 0.23 µg/mL (≈ 0.449 µM); Activity [4]: 100 mg/kg

Question: Which MTD [7] does the source give for `CCCCCCN1CC(CN(C)c2ccc(C(=O)N[C@@H](CCC(=O)O)C(=O)O)cc2)=Nc2c(N)nc(N)nc21` here?
Answer: Its MTD is 400 mg/kg.

Question: What about the GI50 [1] of the same compound?
Answer: The GI50 was 0.27 nM.

Question: And the IC50 [5]?
Answer: Its IC50 is 1800 nM.

Question: And the ILS [2]?
Answer: Its ILS is 0%.

Question: And the IC50 [6]?
Answer: The IC50 was 43000 nM.

Question: And the IC50 [3]?
Answer: Its IC50 is 0.58 µg/mL (≈ 1.07 µM).

Question: Which results are given for `CN(CC1=Nc2c(N)nc(N)nc2N(Cc2cccc3ccccc23)C1)c1ccc(C(=O)N[C@@H](CCC(=O)O)C(=O)O)cc1`?
Answer: MTD [7]: 400 mg/kg; GI50 [1]: 0.47 nM; IC50 [5]: 4500 nM; ILS [2]: 0%; IC50 [6]: 16000 nM; IC50 [3]: > 1 µg/mL

Question: With `CN(CC1=Nc2c(N)nc(N)nc2N(Cc2ccc(Cl)c(Cl)c2)C1)c1ccc(C(=O)N[C@@H](CCC(=O)O)C(=O)O)cc1` as the compound, how does the MTD [7] read?
Answer: Its MTD is 400 mg/kg.

Question: And the GI50 [1]?
Answer: Its GI50 is 19.4 nM.

Question: And the IC50 [5]?
Answer: The IC50 was 3600 nM.

Question: What about the ILS [2] of the same compound?
Answer: Its ILS is 36%.

Question: And the IC50 [6]?
Answer: The IC50 was 13000 nM.

Question: What about the IC50 [3] of the same compound?
Answer: The IC50 was > 1 µg/mL.

Question: What does the source list for `CN(CC1CN(C)c2nc(N)nc(N)c2N1)c1ccc(C(=O)N[C@@H](CCC(=O)O)C(=O)O)cc1` (some centres not stated)?
Answer: GI50 [1]: 1.4 nM; IC50 [5]: 2500 nM; ILS [2]: 9%; IC50 [6]: 39000 nM; IC50 [3]: 0.14 µg/mL (≈ 0.296 µM); Activity [4]: 200 mg/kg

Question: For `CN(CC1=Nc2c(N)nc(N)nc2N(Cc2ccccc2)C1)c1ccc(C(=O)N[C@@H](CCC(=O)O)C(=O)O)cc1`, which MTD [7] is on record?
Answer: The MTD was 400 mg/kg.

Question: What about the GI50 [1] of the same compound?
Answer: Its GI50 is 0.35 nM.

Question: And the IC50 [5]?
Answer: The IC50 was 740 nM.

Question: And the ILS [2]?
Answer: The ILS was 25%.

Question: And the IC50 [6]?
Answer: The IC50 was 8000 nM.

Question: What about the IC50 [3] of the same compound?
Answer: The IC50 was 0.78 µg/mL (≈ 1.43 µM).
